We go through 14 molecules from ChEMBL document CHEMBL1137548, “Synthesis and evaluation of naphthyridine compounds as antimalarial agents” (Bioorg Med Chem Lett, 2007).

The nature of series [1]: Therapeutic index, ratio of LD50 for Swiss mice (Mus musculus) to […] for Plasmodium berghei infected Swiss mice (Mus musculus). As to conditions: read-out: Ratio LD50/ED50. The procedure, abridged: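 Ratio of acute LD50 to P. berghei ED50 in mice. LD50: one injection into four non-infected random-bred Swiss mice, deaths scored at 10 days. ED50: i.p. dosing once daily for 4 days, starting 1 h after i.p. parasite inoculation. Parasite growth inhibition is taken against vehicle-treated controls, and the value is read from % of control versus log dose.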

The test system of a further series is Plasmodium berghei. As to the kind of experiment: Antimalarial activity against Plasmodium berghei infected Swiss mice (Mus musculus) by intraperitoneal dose. Type of series: functional. Particulars: ip. The procedure, abridged: (§1)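 Infected mice dosed i.p. once daily for 4 days, with the first dose 1 h after i.p. inoculation with parasites. ED50 is the dose giving 50% inhibition of parasite growth versus vehicle-treated controls (equal volume of vehicle), read from a plot of activity (% of control) against log dose. P. berghei is the sensitive strain and P. yoelii nigeriensis the multidrug-resistant strain.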

The test system of another series is Mastomys coucha. Briefly: Toxicity against Mastomys coucha assessed as methemoglobin levels at 15 mg/kg after 3 days. Particulars: in vivo, 72 h. Type of series: organism-based. Set-up: dose 15 mg/kg. The procedure, abridged: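 Mastomys coucha dosed at 15 mg/kg per day for 3 days, then blood methemoglobin measured as % MetHb. A vehicle group served as control. Values are mean±SEM per group from a set of three experiments.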

Series [2] is described as follows: Toxicity in Swiss mouse after 10 days. Type of series: organism-based. Particulars: in vivo. The procedure, abridged:
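Acute toxicity: a single drug injection into four non-infected random-bred Swiss mice, with deaths recorded 10 days after injection.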

A further series concerns Plasmodium falciparum. Briefly: Antimalarial activity against chloroquine-resistant Plasmodium falciparum W2. Type of series: functional, organism-based.
Series [3] concerns Plasmodium yoelii nigeriensis. Briefly: Antimalarial activity against Plasmodium yoelii nigeriensis infected Swiss mice (Mus musculus) by intraperitoneal dose. Type of series: functional. As to conditions: ip. In outline: as §1

For `CCOc1cc(NC(C)(C)CCCN)c2ncccc2n1`, the selectivity ratio in series [1] came to 163. In addition, the values for the ED50 (in the series on Plasmodium berghei; in series [3]) were 0.95 mg/kg and 0.89 mg/kg, respectively. Further, the Activity in the series with Mastomys coucha was -0.12%. In series [2], this molecule yielded an LD50 at 240 h of 155 mg/kg. In the series with Plasmodium falciparum, this molecule came in with an IC50 of 77 nM.

With `CCOc1cc(NC2(CCCN)CC2)c2nc(OC)ccc2n1`, the selectivity ratio in series [1] is more than 278. Also, the ED50 stood at 0.72 mg/kg in the series with Plasmodium berghei and 0.65 mg/kg in series [3]. Besides, in the series on Mastomys coucha, the Activity is recorded as -0.1%. Further, the LD50 at 240 h in series [2] is more than 200 mg/kg. This molecule also showed an IC50 with Plasmodium falciparum of 45 nM.

With `CCOc1cc(NC2(CCCN)CC2)c2nc(C(F)(F)F)ccc2n1`, the selectivity ratio in series [1] is more than 267. The ED50 with Plasmodium berghei stood at 0.75 mg/kg; in series [3] it was 0.68 mg/kg. In addition, in the series on Mastomys coucha, the Activity stood at 0.095%. Further, the median lethal dose (LD50) at 240 h in series [2] is more than 200 mg/kg. In the series with Plasmodium falciparum, this molecule came in with an IC50 of 58 nM.

Turning to `CC(C)Oc1cc(NC2(CCCN)CC2)c2nc(C(F)(F)F)ccc2n1`, the selectivity ratio in series [1] was more than 769. Moreover, the ED50 turned out to be 0.26 mg/kg with Plasmodium berghei and 0.23 mg/kg in series [3]. In the series with Mastomys coucha, the Activity is given as 0.14%. The molecule further gave an LD50 at 240 h in series [2] of more than 200 mg/kg. Further, in the series with Plasmodium falciparum, the IC50 was 55 nM.

On to `CC(C)Oc1cc(NC(C)(C)CCCN)c2ncccc2n1`, for which, in series [1], the selectivity ratio stood at 506. Also, the results for the ED50 (in the series on Plasmodium berghei; in series [3]) were 0.33 mg/kg and 0.28 mg/kg, respectively. In addition, the Activity in the series with Mastomys coucha is -0.15%. The LD50 at 240 h in series [2] turned out to be 167 mg/kg. In the series on Plasmodium falciparum, this molecule gave an IC50 of 110 nM.

Consider `CCOc1cc(NC2(CCCN)CC2)c2ncccc2n1`, for which the selectivity ratio in series [1] stood at 183. The ED50 in the series with Plasmodium berghei was found to be 0.88 mg/kg; in series [3], 1 mg/kg. The Activity in the series with Mastomys coucha is on record as -0.12%. This molecule also registered an LD50 at 240 h in series [2] of 161 mg/kg. In the series with Plasmodium falciparum, this molecule had a half-inhibitory concentration (IC50) of 72 nM.

Regarding `CC(C)Oc1cc(NC2(CCCN)CC2)c2ncccc2n1`, in series [1], the selectivity ratio is 603. Moreover, the median effective dose (ED50) worked out at 0.29 mg/kg with Plasmodium berghei and 0.38 mg/kg in series [3]. The Activity in the series on Mastomys coucha is recorded as -0.1%. In addition, the LD50 at 240 h in series [2] came out at 175 mg/kg. 100 nM corresponded to half-maximal inhibition in the series with Plasmodium falciparum (IC50).

For the molecule `COc1cc(NC2(CCCN)CC2)c2ncccc2n1`, the selectivity ratio in series [1] is 91. Further, the ED50 is 1.6 mg/kg in the series with Plasmodium berghei and 1.4 mg/kg in series [3]. The Activity in the series on Mastomys coucha is recorded as 0.1%. The molecule further had an LD50 at 240 h in series [2] of 145 mg/kg. In the series with Plasmodium falciparum, this molecule displayed an IC50 of 57 nM.

In the case of `COc1ccc2nc(OC(C)C)cc(NC3(CCCN)CC3)c2n1`, the selectivity ratio in series [1] was more than 645. Moreover, the median effective dose (ED50) came out at 0.31 mg/kg with Plasmodium berghei and 0.41 mg/kg in series [3]. Also, the Activity in the series on Mastomys coucha is on record as -0.12%. Moreover, in series [2], the LD50 at 240 h was more than 200 mg/kg. This molecule also gave an IC50 in the series with Plasmodium falciparum of 47 nM.

Regarding `COc1cc(NC(C)(C)CCCN)c2nc(C(F)(F)F)ccc2n1`, in series [1], the selectivity ratio was more than 133. Also, the values for the ED50 (in the series with Plasmodium berghei; in series [3]) were 1.5 mg/kg and 1.7 mg/kg, respectively. For the same molecule, the Activity with Mastomys coucha is reported as -0.11%. This molecule also returned an LD50 at 240 h in series [2] of more than 200 mg/kg. This molecule had a half-inhibitory concentration (IC50) in the series with Plasmodium falciparum of 21 nM.

For `COc1cc(NC(C)(C)CCCN)c2nc(OC)ccc2n1`, the selectivity ratio in series [1] was more than 125. For the same molecule, the ED50 in the series on Plasmodium berghei came to 1.6 mg/kg; in series [3], 2 mg/kg. Moreover, in the series with Mastomys coucha, the Activity was determined as 0.13%. The molecule also gave a 50% lethal dose (LD50) at 240 h in series [2] of more than 200 mg/kg. Also, the IC50 with Plasmodium falciparum worked out at 33 nM.

Consider `COc1cc(NC(C)(C)CCCN)c2ncccc2n1`, for which the selectivity ratio in series [1] was determined as 72. For the same molecule, the ED50 in the series with Plasmodium berghei was 1.8 mg/kg; in series [3] it was 2.1 mg/kg. In addition, the Activity in the series on Mastomys coucha was found to be 0.1%. Also, the LD50 at 240 h in series [2] was 130 mg/kg. This molecule returned an IC50 in the series with Plasmodium falciparum of 65 nM.

Regarding `CCN(CC)CCCC(C)Nc1ccnc2cc(Cl)ccc12` (stereo unspecified) [CHLOROQUINE], the ED50 in the series on Plasmodium berghei came out at 2 mg/kg.

Turning to `COc1cc(NC(C)CCCN)c2ncccc2c1` (stereo unspecified) [PRIMAQUINE], the Activity in the series on Mastomys coucha was found to be 3.4%. Also, in series [2], the LD50 at 240 h was 55 mg/kg. The molecule further gave a 50% inhibitory concentration (IC50) in the series with Plasmodium falciparum of more than 10000 nM.

The ED50 is the dose at which the effect has come halfway, by size or by number of responders. Read a low ED50 as greater potency. A word on the LD50: it is the dose at which mortality reaches 50%. Lower therefore signals a more toxic substance. Usually IC50 stands for the concentration needed to halve the response being measured. Lower therefore signals greater potency in that assay.
